Only a selection was taken, and hits are over-represented in it overall.
INS-1E ATP HTS: INS-1E beta cell protection from cytokine death; INS-1E cytokine-induced death, ATP luminescence, 48 h; normalised: neutral wells 0, positive control 100; protection from cytokine-induced ATP loss, % at 10 µM; 20,000 tested, 0.1% active;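 active means mean replicate protection from cytokine-induced ATP loss at least 50% and at least 75% of replicates each reaching 50%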
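Test system: INS-1E rat cells | Quantity: 8000 cells per well | Medium: Phenol-red-free RPMI with 5% fetal bovine serum | Reagent: Cytokine cocktail of IFN-γ, TNF-α and IL-1β | Doses: One compound concentration, pin transfer | Timing: 48 h co-treatment, 10 min post-lysis read | Technique: Luminescent ATP assay (CellTiter-Glo)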
T cruzi intra: blocks T. cruzi growth inside host cells; intracellular Trypanosoma cruzi in host cells, plate reader; activity score (inhibition), % at 5.01 µM; 22,000 tested, 4.9% active; AID 651903; in the data active means activity score above about 55%;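 further: parasites and compound incubated about four days before reading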
A1 apoptosis 2: compounds inhibiting A1, read as caspase activation; MEF A1-2A-BIM cells, caspase-Glo luminescence, 3 h; percent of clofoctol response, DMSO zero; caspase activation, % (no concentration beside the values); 24,000 tested, under 10 active; AID 2465; in the data active means caspase activation above about 5.9%
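Material: A1-2A-BIM-expressing MEF cells. Buffer or medium: RPMI-1640 plus 10% FBS. Incubation: cells settled overnight, compound exposure 3 h at 37 °C, 5% CO2. Signal: Caspase-Glo 3/7 luminescence, 1 h at room temperature.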
Each line names hits and unclear results; the compound was inactive in the other large screens.

C[C@@H]1CCCCO[C@H](CN(C)CC2CCCCC2)[C@@H](C)CN([C@H](C)CO)C(=O)c2cc(NS(=O)(=O)c3ccc(Cl)cc3)ccc2O1	none
C[C@@H]1CN([C@H](C)CO)C(=O)c2cccc(NC(=O)Nc3ccc(F)cc3)c2O[C@H]1CN(C)Cc1ccc(C(F)(F)F)cc1	none
C[C@@H]1CCCCO[C@@H](CN(C)Cc2ccc(C(F)(F)F)cc2)[C@@H](C)CN([C@H](C)CO)C(=O)c2cc(NC(=O)NC3CCCCC3)ccc2O1	T cruzi intra 64.7
C[C@@H]1CN([C@@H](C)CO)C(=O)Cc2cc(NC(=O)CCC(F)(F)F)ccc2O[C@@H]1CN(C)C(=O)NC1CCCCC1	none
CC1=C(C/C=N/NC(=O)CCCCCCC(=O)O)C(C)(C)CCC1	none (no result: A1 apoptosis 2)
C[C@@H]1CN([C@H](C)CO)C(=O)c2cccc(NC(=O)c3nc4ccccc4s3)c2O[C@H]1CN(C)C(=O)Nc1ccc(F)cc1	none
Cc1noc(C)c1NC(=O)N(C)C[C@@H]1Oc2c(NC(=O)C3CCCCC3)cccc2C(=O)N([C@@H](C)CO)C[C@H]1C	none (no result: A1 apoptosis 2)
C[C@H]1CN([C@@H](C)CO)C(=O)c2cccc(NC(=O)Nc3ccc(C(F)(F)F)cc3)c2O[C@@H]1CN(C)S(=O)(=O)c1ccc(F)cc1	none (no result: A1 apoptosis 2)
C[C@@H]1CN([C@H](C)CO)C(=O)c2cc(NC(=O)Nc3ccc(C(F)(F)F)cc3)ccc2O[C@@H](C)CCCCO[C@H]1CN(C)Cc1ccc(C(F)(F)F)cc1	none (no result: INS-1E ATP HTS, T cruzi intra)
C[C@@H]1CN([C@@H](C)CO)C(=O)c2cc(NS(C)(=O)=O)ccc2O[C@H]1CN(C)C(=O)Nc1ccccc1	none
C[C@H](CO)N1C[C@H](C)[C@H](CN(C)C(=O)Nc2ccc3c(c2)OCO3)Oc2ncc(C#Cc3ccc(C(F)(F)F)cc3)cc2C1=O	T cruzi intra 82.7 (no result: INS-1E ATP HTS)
C[C@@H]1CN([C@@H](C)CO)C(=O)c2cccc(NS(=O)(=O)c3ccc(Cl)cc3)c2O[C@@H]1CN(C)Cc1ccc(-c2ccccc2)cc1	T cruzi intra 63.1
C[C@H](CO)N1C[C@H](C)[C@H](CN(C)Cc2ccc(Cl)c(Cl)c2)Oc2c(NC(=O)c3ccncc3)cccc2C1=O	T cruzi intra 56
COc1ccc(NC(=O)Nc2cccc3c2O[C@@H](CN(C)Cc2ccc(C(=O)Nc4ccccc4N)cc2)[C@H](C)CN([C@H](C)CO)C3=O)cc1	T cruzi intra 66.8 (no result: A1 apoptosis 2)
C[C@@H]1CN([C@H](C)CO)C(=O)c2cc(NS(=O)(=O)c3ccccc3)ccc2O[C@H]1CN(C)S(=O)(=O)c1cn(C)cn1	none (no result: A1 apoptosis 2)
C[C@@H]1CN([C@@H](C)CO)C(=O)c2cc(NC(=O)Cc3ccccc3)ccc2O[C@@H]1CN(C)Cc1ccc(C(F)(F)F)cc1	none (no result: INS-1E ATP HTS)
C[C@H](CO)N1C[C@H](C)[C@@H](CN(C)Cc2ccccc2C(=O)O)OCc2cnnn2CCCC1=O	none (no result: INS-1E ATP HTS)
Cc1ccc(S(=O)(=O)N(C)C[C@H]2Oc3c(NC(=O)Nc4ccc(C(F)(F)F)cc4)cccc3C(=O)N([C@H](C)CO)C[C@@H]2C)cc1	none (no result: A1 apoptosis 2)
C[C@H]1CN([C@@H](C)CO)C(=O)c2cccc(NC(=O)Nc3ccc(C(F)(F)F)cc3)c2O[C@@H]1CN(C)Cc1ccc(Cl)c(Cl)c1	T cruzi intra 77
COc1ccc(NC(=O)N(C)C[C@@H]2Oc3ncc(C#Cc4ccc(C(F)(F)F)cc4)cc3C(=O)N([C@H](C)CO)C[C@@H]2C)cc1	T cruzi intra 82.9 (no result: INS-1E ATP HTS)
Cc1ccsc1/C=N\NC(=O)CCCCCC(=O)NO	INS-1E ATP HTS 118.0 (no result: A1 apoptosis 2)
C[C@H]1CN([C@@H](C)CO)C(=O)c2cccc(NC(=O)CCCCCC(=O)Nc3ccccc3N)c2O[C@@H]1CN(C)Cc1ccc2c(c1)OCO2	T cruzi intra 72.3 (no result: A1 apoptosis 2)
CC(C)NC(=O)Nc1ccc2c(c1)C(=O)N([C@H](C)CO)C[C@@H](C)[C@H](CN(C)C(=O)Nc1ccc3c(c1)OCO3)O2	none (no result: A1 apoptosis 2)
C[C@H](CO)N1C[C@H](C)[C@@H](CN(C)C(=O)Nc2ccc(F)cc2)Oc2c(NC(=O)c3nc4ccccc4s3)cccc2C1=O	none
C[C@@H]1CN([C@H](C)CO)C(=O)c2cc(NS(C)(=O)=O)ccc2O[C@H]1CN(C)S(=O)(=O)c1cccs1	none (no result: A1 apoptosis 2)
Cc1ccc(S(=O)(=O)Nc2ccc3c(c2)CC(=O)N([C@H](C)CO)C[C@H](C)[C@@H](CN(C)S(=O)(=O)c2ccc(Cl)cc2)O3)cc1	none (no result: INS-1E ATP HTS, T cruzi intra)
